Data as given in ChEMBL document CHEMBL1134409, “Design, synthesis, and discovery of a novel CCR1 antagonist” (J Med Chem, 2001).

Legend:
[1] = target: T1, C-C chemokine receptor type 1 (Mus musculus, UniProt P51675); assay: Inhibitory activity against [125I]-MIP-1 alpha binding to mouse CCR1 receptors.
T1 sequence (P51675 whole entry): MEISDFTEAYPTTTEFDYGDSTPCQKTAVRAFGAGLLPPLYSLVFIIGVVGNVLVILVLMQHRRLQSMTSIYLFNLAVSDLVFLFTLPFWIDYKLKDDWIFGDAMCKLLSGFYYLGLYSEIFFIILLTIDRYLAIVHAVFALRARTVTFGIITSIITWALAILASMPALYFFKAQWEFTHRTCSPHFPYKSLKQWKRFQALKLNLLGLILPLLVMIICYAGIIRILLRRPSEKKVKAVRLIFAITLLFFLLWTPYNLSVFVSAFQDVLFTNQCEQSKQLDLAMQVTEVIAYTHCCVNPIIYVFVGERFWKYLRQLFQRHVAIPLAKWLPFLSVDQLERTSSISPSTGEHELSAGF
Summary of the method: (§1)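 Whole-cell binding. CHO cells transfected with the CCR receptor were detached with PBS(-) containing 2 mM EDTA and resuspended in Krebs-Ringer phosphate buffer with 0.1% BSA and 0.1% glucose. 1 × 10^5 cells were incubated with 50 pM 125I-chemokine plus antagonist for 1 h at 37 °C to reach equilibrium. Nonspecific binding was taken with 100 nM unlabeled chemokine. Ice-cold buffer was then added.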

[2] = target: T2, C-C chemokine receptor type 1 (Homo sapiens, UniProt P32246); assay: Inhibitory activity against [125I]-MIP-1 alpha binding to human CCR1 receptors.; summary of the method: as §1
T2 sequence (P32246 whole entry): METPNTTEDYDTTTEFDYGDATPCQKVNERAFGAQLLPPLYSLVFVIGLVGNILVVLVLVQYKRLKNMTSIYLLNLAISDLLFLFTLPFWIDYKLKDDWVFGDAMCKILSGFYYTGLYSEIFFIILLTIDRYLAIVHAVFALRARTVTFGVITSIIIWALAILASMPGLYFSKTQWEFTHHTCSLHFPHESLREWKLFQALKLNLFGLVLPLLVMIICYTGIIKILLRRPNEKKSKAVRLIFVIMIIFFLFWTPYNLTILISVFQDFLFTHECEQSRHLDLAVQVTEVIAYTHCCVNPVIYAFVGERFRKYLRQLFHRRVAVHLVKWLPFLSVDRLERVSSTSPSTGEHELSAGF

[3] = target: C-C chemokine receptor type 5 (Homo sapiens, UniProt P51681); assay: Inhibition of RANTES binding to C-C chemokine receptor type 5
Summary of the method: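 CCR5 binding was done on membranes, following the kit manufacturer's instructions.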

[4] = target: T1, C-C chemokine receptor type 1; assay: Inhibitory activity against 125 I -MIP-1 alpha binding to mouse CCR1 receptors
Summary of the method: (§2)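 CCR-transfected CHO cells, detached with PBS(-)/2 mM EDTA, in Krebs-Ringer phosphate buffer with 0.1% BSA and 0.1% glucose. 1×10^5 cells incubated with 50 pM 125I-chemokine plus antagonist, 1 h at 37 °C to equilibrium. Nonspecific binding measured with 100 nM unlabeled chemokine. Reaction stopped with ice-cold binding buffer.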

[5] = target: T1, C-C chemokine receptor type 1; assay: inhibitory activity against MIP-1 alpha- induced [Ca2+] response in U937 cells expressing mouse CCR1 receptor; type: functional, cell-based, U-937
Summary of the method: (§3)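 Calcium flux in U937 cells transfected with CCR receptors, loaded with 1 µM Fura-2 AM for 30 min at 37 °C, washed twice and resuspended at 1×10^6 cells/mL in Krebs-Henseleit-Hepes buffer with 0.1% BSA. Stirred cuvette fluorescence read at 37 °C, excitation 340 and 380 nm, emission 510 nm, after chemokine stimulation.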

[6] = target: T3, Probable C-C chemokine receptor type 3 (Mus musculus, UniProt P51678); assay: Inhibitory activity against I-Eotaxin alpha binding to mouse CCR3 receptors; summary of the method: as §1
T3 sequence (P51678 whole entry): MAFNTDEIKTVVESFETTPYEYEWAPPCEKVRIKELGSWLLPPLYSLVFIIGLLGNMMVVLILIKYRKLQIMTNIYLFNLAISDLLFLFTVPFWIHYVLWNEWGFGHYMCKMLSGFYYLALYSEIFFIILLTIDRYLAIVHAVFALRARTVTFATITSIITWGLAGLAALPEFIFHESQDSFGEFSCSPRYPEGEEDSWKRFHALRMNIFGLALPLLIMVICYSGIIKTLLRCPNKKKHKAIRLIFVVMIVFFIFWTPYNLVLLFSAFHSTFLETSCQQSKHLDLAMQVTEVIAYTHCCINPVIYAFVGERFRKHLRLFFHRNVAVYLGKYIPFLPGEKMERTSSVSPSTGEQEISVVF

[7] = target: T3, Probable C-C chemokine receptor type 3; assay: Inhibitory activity against I-Eotaxin induced [Ca2+] response in mouse CCR3 receptor; type: functional
Summary of the method: (§4)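 U937 cells transfected with the CCR receptor were loaded with 1 µM Fura-2 AM for 30 min at 37 °C and washed twice. They were resuspended at 1 × 10^6 cells/mL in Krebs-Henseleit-HEPES with 0.1% BSA. The stirred cuvette suspension was read at 37 °C for chemokine-induced fluorescence change, with excitation at 340 and 380 nm and emission at 510 nm.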

[8] = target: T2, C-C chemokine receptor type 1; assay: Inhibitory activity against MIP-1 alpha- induced [Ca2+] response in U937 cells expressing human CCR1 receptor; type: functional, cell-based, U-937; summary of the method: as §4
[9] = target: C-C chemokine receptor type 2 (Homo sapiens, UniProt P41597); assay: Inhibitory activity in human CCR2b receptor
[10] = target: T4, C-C chemokine receptor type 3 (Homo sapiens, UniProt P51677); assay: Inhibitory activity against I-Eotaxin binding to human CCR3 receptors; summary of the method: as §2
T4 sequence (P51677 whole entry): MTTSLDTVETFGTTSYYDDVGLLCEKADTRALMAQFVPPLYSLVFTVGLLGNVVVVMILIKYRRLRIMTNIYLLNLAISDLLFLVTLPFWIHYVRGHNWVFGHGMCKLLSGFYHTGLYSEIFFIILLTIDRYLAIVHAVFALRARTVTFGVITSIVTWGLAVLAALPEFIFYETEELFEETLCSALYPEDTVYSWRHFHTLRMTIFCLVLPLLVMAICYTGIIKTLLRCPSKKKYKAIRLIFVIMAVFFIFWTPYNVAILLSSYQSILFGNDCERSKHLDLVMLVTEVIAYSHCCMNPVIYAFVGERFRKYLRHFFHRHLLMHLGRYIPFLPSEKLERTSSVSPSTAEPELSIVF

[11] = target: T4, C-C chemokine receptor type 3; assay: Inhibitory activity against I-Eotaxin induced [Ca2+] response in human CCR3 receptor; type: functional; summary of the method: as §3
[12] = target: T5, C-C chemokine receptor type 4 (Homo sapiens, UniProt P51679); assay: Inhibitory activity against […] induced increase in intracellular [Ca2+] in KU812 cells expressing human CCR4 receptor; type: functional, cell-based
T5 sequence (P51679 whole entry): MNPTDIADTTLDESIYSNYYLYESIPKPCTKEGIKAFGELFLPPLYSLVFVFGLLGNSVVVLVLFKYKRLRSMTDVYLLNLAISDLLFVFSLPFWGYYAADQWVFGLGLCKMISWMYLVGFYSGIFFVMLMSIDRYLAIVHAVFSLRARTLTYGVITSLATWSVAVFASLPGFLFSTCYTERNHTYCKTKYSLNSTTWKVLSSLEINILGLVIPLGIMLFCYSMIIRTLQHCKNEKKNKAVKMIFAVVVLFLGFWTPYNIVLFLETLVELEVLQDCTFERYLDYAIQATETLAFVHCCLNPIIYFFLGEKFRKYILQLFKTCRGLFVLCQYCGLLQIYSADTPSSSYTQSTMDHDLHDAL
Summary of the method: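 Calcium rise evoked by TARC in KU812 cells.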

[13] = Inhibitory activity of Fractalkine-induced increase in [Ca2+] Conc. in HEL cells at human CX3CR1 receptor; type: functional, cell-based
Summary of the method: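 Calcium rise evoked by fractalkine in HEL cells.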

[14] = Inhibitory activity of I-interleukin-8-binding to human neutrophil at human CXCR1,2 receptor
Summary of the method: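 125I-interleukin-8 binding to human neutrophil membranes.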

Sequence of C-C chemokine receptor type 5 (P51681 whole entry): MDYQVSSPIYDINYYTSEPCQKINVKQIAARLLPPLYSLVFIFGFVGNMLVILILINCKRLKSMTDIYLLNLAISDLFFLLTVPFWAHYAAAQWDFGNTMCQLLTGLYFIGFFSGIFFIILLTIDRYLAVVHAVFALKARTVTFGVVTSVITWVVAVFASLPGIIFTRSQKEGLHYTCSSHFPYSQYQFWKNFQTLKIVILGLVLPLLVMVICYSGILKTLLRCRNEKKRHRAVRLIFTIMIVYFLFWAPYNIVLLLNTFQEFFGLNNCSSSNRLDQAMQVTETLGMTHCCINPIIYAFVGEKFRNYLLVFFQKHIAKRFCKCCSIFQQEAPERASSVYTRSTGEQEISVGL
Sequence of C-C chemokine receptor type 2 (P41597 whole entry): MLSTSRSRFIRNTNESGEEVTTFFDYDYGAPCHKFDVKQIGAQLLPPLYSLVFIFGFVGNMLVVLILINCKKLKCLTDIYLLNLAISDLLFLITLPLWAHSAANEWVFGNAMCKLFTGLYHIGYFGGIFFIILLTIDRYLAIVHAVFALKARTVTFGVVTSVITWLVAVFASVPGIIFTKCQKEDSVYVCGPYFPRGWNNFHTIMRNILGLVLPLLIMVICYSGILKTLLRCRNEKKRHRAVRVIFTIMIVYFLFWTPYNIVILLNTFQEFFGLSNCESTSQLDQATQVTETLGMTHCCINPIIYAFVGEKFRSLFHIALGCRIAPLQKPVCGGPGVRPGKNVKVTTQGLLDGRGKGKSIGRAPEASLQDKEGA

Row | Compound | IC50 [1] [nM] | IC50 [2] [nM] | other results
1 | CCCCCCN1CCC(NC(=O)C2c3ccccc3Oc3ccccc32)CC1 | > 10000 | 510 | 
2 | C=CC[N+]1(CC2CCCCCCC2)CCC(NC(=O)C2c3ccccc3Oc3ccccc32)CC1 (stereo not given) | 670 | 9.7 | 
3 | CC[N+]1(CC2CCCCCCC2)CCC(NC(=O)C2c3ccccc3Oc3ccccc32)CC1 (stereo not given) | 660 |  | 
4 | N#CC(CCCN1CCC(O)(c2ccc(Cl)cc2)CC1)(c1ccccc1)c1ccccc1 [BERLEX COMPOUND] | 5000 | 48 | 
5 | O=C(NC1CCN(CC2CCCCCCCCC2)CC1)C1c2ccccc2Oc2ccccc21 | > 10000 | 800 | 
6 | O=C(NC1CC[N+](Cc2ccccc2)(CC2CCCCCCC2)CC1)C1c2ccccc2Oc2ccccc21 (stereo not given) | 1300 | 370 | 
7 | O=C(NC1CCN(CC2CCCCCCC2)CC1)c1c2ccccc2cc2ccccc12 | > 10000 | > 10000 | 
8 | O=C(NC1CCN(C/C2=C/CCCCCC2)CC1)C1c2cc(Br)ccc2Oc2ccc(Br)cc21 | 2500 | 150 | 
9 | C[N+]1(C/C2=C/CCCCCC2)CCC(NC(=O)C2c3ccccc3Oc3ccccc32)CC1 (stereo not given) | 350 | 2.5 | 
10 | O=C(NC1CCN(Cc2ccc3ccccc3c2)CC1)C1c2ccccc2Oc2ccccc21 | > 10000 | > 10000 | 
11 | O=C(NC1CCN(CC2CCCCCCC2)CC1)C1c2cc(Cl)ccc2Oc2ccc(Cl)cc21 | > 10000 | > 10000 | 
12 | O=C(NC1CCN(CC2CCCCC2)CC1)C1c2ccccc2Oc2ccccc21 | > 10000 | 200 | 
13 | O=C(NC1CCN(CC2CCCCCCC2)CC1)C(c1ccccc1)c1ccccc1 | > 10000 | 1100 | 
14 | C[N+]1(CC2CCCCCCC2)CCC(NC(=O)c2c3ccccc3cc3ccccc23)CC1 (stereo not given) | > 10000 | 1800 | 
15 | CC[N+]1(C/C2=C/CCCCCC2)CCC(NC(=O)C2c3cc(Br)ccc3Oc3ccc(Br)cc32)CC1 (stereo not given) | 12 | 1.9 | 
16 | C[N+]1(CC2CCCCCCC2)CCC(NC(=O)C(O)(c2ccccc2)c2ccccc2)CC1 (stereo not given) | > 10000 | 2100 | 
17 | O=C(NC1CCN(CC2CCCCCCC2)CC1)C1c2cc(Br)ccc2Oc2ccc(Br)cc21 | > 10000 | 5100 | 
18 | O=C(NC1CCN(Cc2ccccc2)CC1)C1c2ccccc2Oc2ccccc21 | > 10000 | > 10000 | 
19 | O=C(NC1CCN(CC2CCCCCCC2)CC1)C(O)(c1ccccc1)c1ccccc1 | > 10000 | 1600 | 
20 | CCC[N+]1(C/C2=C/CCCCCC2)CCC(NC(=O)C2c3ccccc3Oc3ccccc32)CC1 (stereo not given) | 270 | 2.8 | 
21 | O=C(NC1CCN(C/C2=C/CCCCCC2)CC1)C1c2cc(Cl)ccc2Oc2ccc(Cl)cc21 | 1900 | 240 | 

Second part, led by results:

Row | IC50 [1] [nM] | IC50 [2] [nM] | Compound | other results
22 | 63 | 2 | CC[N+]1(C/C2=C/CCCCCC2)CCC(NC(=O)C2c3ccccc3Oc3ccccc32)CC1 (stereo not given) | 
23 | 5.8 | 0.9 | CC[N+]1(C/C2=C/CCCCCC2)CCC(NC(=O)C2c3cc(Cl)ccc3Oc3ccc(Cl)cc32)CC1 (stereo in doubt; 2q-1) | IC50 [3]: > 1000 nM; IC50 [4]: 5.8 nM; IC50 [5]: 21 nM; IC50 [6]: 460 nM; IC50 [7]: 360 nM; IC50 [8]: 0.73 nM; IC50 [9]: > 1000 nM; IC50 [10]: 0.58 nM; IC50 [11]: 6.1 nM; IC50 [12]: > 10000 nM; IC50 [13]: > 10000 nM; IC50 [14]: > 1000 nM
24 | 2100 | 14 | C[N+]1(CC2CCCCCCC2)CCC(NC(=O)C2c3ccccc3Oc3ccccc32)CC1 (stereo not given) | 
25 | 140 | 3.3 | CC[N+]1(CC2CCCCCCC2)CCC(NC(=O)C2c3cc(Br)ccc3Oc3ccc(Br)cc32)CC1 (stereo not given) | 
26 | 740 | 47 | CC[N+]1(C/C2=C/CCCCCC2)CCC(NC(=O)C2c3cc(Cl)ccc3Oc3ccc(Cl)cc32)CC1 (stereo in doubt; 2q-2) | 
27 | 380 | 5 | CCCC[N+]1(CC2CCCCCCC2)CCC(NC(=O)C2c3ccccc3Oc3ccccc32)CC1 (stereo not given) | 
28 | 12 | 1.2 | CC[N+]1(C/C2=C/CCCCCC2)CCC(NC(=O)C2c3cc(Cl)ccc3Oc3ccc(Cl)cc32)CC1 (stereo in doubt; 2q) | 
29 | 140 | 3.1 | CCC[N+]1(CC2CCCCCCC2)CCC(NC(=O)C2c3cc(Br)ccc3Oc3ccc(Br)cc32)CC1 (stereo not given) | 
30 | 710 | 17 | C[N+]1(CC2CCCCCCC2)CCC(NC(=O)C2c3cc(Cl)ccc3Oc3ccc(Cl)cc32)CC1 (stereo not given) | 
31 | > 10000 | 140 | O=C(NC1CCN(CC2CCCCCCC2)CC1)C1c2ccccc2Oc2ccccc21 | 
32 | 270 | 3.6 | CCC[N+]1(CC2CCCCCCC2)CCC(NC(=O)C2c3ccccc3Oc3ccccc32)CC1 (stereo not given) | 
33 | > 10000 | 800 | C[N+]1(CC2CCCCCCC2)CCC(NC(=O)C(c2ccccc2)c2ccccc2)CC1 (stereo not given) | 
34 | 590 | 51 | O=C(NC1CCN(C/C2=C/CCCCCC2)CC1)C1c2ccccc2Oc2ccccc21 | 
35 | 240 |  | C[N+]1(CC2CCCCCCC2)CCC(NC(=O)C2c3cc(Br)ccc3Oc3ccc(Br)cc32)CC1 (stereo not given) | 
